Test results taken from ChEMBL document CHEMBL4342526, “Exploration of the Structural Space in 4(3H)-Quinazolinone Antibacterials” (J Med Chem, 2020).
Converted amounts (≈) assume the structure as drawn.

What was measured:
Staphylococcus aureus [1] = experiment: Antibacterial activity against Staphylococcus aureus ATCC 29213 measured after 16 to 20 hrs by microdilution method; assay type: functional
In short: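 CLSI broth microdilution: two-fold serial dilutions in triplicate in cation-adjusted Mueller–Hinton broth with 2% NaCl, inoculum 5 × 10^5 CFU/mL, incubated at 37 °C for 16–20 h. MIC is the lowest concentration preventing visible growth.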

[2] = Selectivity index, ratio of IC50 for human HeLa cells to MIC for clindamycin/erythromycin/spectinomycin-resistant mec-positive Staphylococcus aureus NRS70; assay type: toxicity
In short: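 HeLa cytotoxicity by XTT assay in triplicate, IC50 by nonlinear regression; ratio IC50 over broth microdilution MIC against NRS70.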

HeLa = experiment: Cytotoxicity against human HeLa cells assessed as reduction in cell viability measured after 16 hrs by XTT assay; assay type: cell-based
In short: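 HeLa cells (ATCC CCL-2), run in triplicate. Viability was read by XTT, and IC50 was obtained by nonlinear regression.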

Staphylococcus aureus [3] = experiment: Antibacterial activity against Staphylococcus aureus ATCC 29213 measured after 16 to 20 hrs in presence of bovine serum albumin by microdilution method; assay type: functional
In short: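 S. aureus ATCC29213 MIC was run by CLSI microdilution in cation-adjusted Mueller–Hinton broth plus 2% NaCl, with and without 0.5% bovine serum albumin. Compounds were two-fold serially diluted in triplicate, inoculum was 5 × 10^5 CFU/mL, and plates were incubated at 37 °C for 16–20 h. The endpoint was the lowest concentration with no visible growth.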

Staphylococcus aureus [4] = experiment: Antibacterial activity against multi-drug resistant mecA-positive Staphylococcus aureus ATCC 27660 measured after 16 to 20 hrs by microdilution method; assay type: functional
In short: (§1)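 CLSI broth microdilution; two-fold serial compound dilutions in triplicate in cation-adjusted Mueller–Hinton broth with 2% NaCl, inoculum 5 × 10^5 CFU/mL; 37 °C for 16–20 h; MIC = lowest concentration with no visible growth.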

Staphylococcus aureus [5] = experiment: Antibacterial activity against multi-drug resistant mec-positive Staphylococcus aureus USA300 measured after 16 to 20 hrs by microdilution method; assay type: functional; in short: as §1
[6] = Protein binding in human plasma at 10 uM measured after 6 hrs UV-UPLC based rapid equilibrium dialysis method; assay type: ADME, cell-free
In short: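 Rapid equilibrium dialysis: human plasma was cleared by centrifugation and spiked from a 1 mM DMSO stock to a final 10 μM, against 0.1 M PBS pH 7.4. Dialysis ran 6 h at 37 °C with orbital shaking. Buffer (free) and plasma (total) aliquots were mixed with internal standard in acetonitrile and measured by UPLC-UV at 285 nm. B% = (Cp−Cf)/Cp×100.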

Staphylococcus aureus [7] = experiment: Antibacterial activity against clindamycin/erythromycin/spectinomycin-resistant mec-positive Staphylococcus aureus NRS70 measured after 16 to 20 hrs by microdilution method; assay type: functional; in short: as §1
Staphylococcus aureus [8] = experiment: Antibacterial activity against multi-drug resistant mecA-positive Staphylococcus aureus NRS119 measured after 16 to 20 hrs by microdilution method; assay type: functional; in short: as §1

| SMILES | MIC (Staphylococcus aureus [1]) [µg/mL] | also measured |
| --- | --- | --- |
| N#Cc1ccc(/C=C/c2nc3ccccc3c(=O)n2-c2cccc(C#N)c2)cc1 | > 128 |  |
| N#Cc1ccc(/C=C/c2nc3ccccc3c(=O)n2-c2ccccc2[N+](=O)[O-])cc1 | > 128 |  |
| N#Cc1ccc(/C=C/c2nc3ccccc3c(=O)n2-c2cc(O)cc(C(=O)O)c2)cc1 | > 128 |  |
| O=C(O)c1cccc(-n2c(/C=C/c3ccc(=O)[nH]c3)nc3ccccc3c2=O)c1 | > 128 |  |
| O=C(O)c1cccc(-n2c(/C=C/c3cncs3)nc3ccccc3c2=O)c1 | > 128 |  |
| O=C(O)c1cccc(-n2c(/C=C/c3ccnc(F)c3)nc3ccccc3c2=O)c1 | > 128 |  |
| O=C(O)c1cccc(-n2c(/C=C/c3cccnc3)nc3ccccc3c2=O)c1 | > 128 |  |
| O=C(O)c1cccc(-n2c(/C=C/c3cccnc3F)nc3ccccc3c2=O)c1 | > 128 |  |
| N#Cc1ccc(/C=C/c2nc3ccccc3c(=O)n2-c2cccc(CN3C(=O)c4ccccc4C3=O)c2)cc1 | > 128 |  |
| O=C(O)c1cccc(-n2c(/C=C/c3cccs3)nc3ccccc3c2=O)c1 | 8 (≈ 21.4 µM) |  |
| O=C(O)c1cccc(-n2c(/C=C/c3ccc[nH]c3=O)nc3ccccc3c2=O)c1 | > 128 |  |
| N#Cc1ccc(/C=C/c2nc3ccccc3c(=O)n2-c2cccc(CNC(=O)C(F)(F)F)c2)cc1 | 0.5 (≈ 1.05 µM) | selectivity ratio [2]: 2; IC50 (HeLa): 150 µg/mL (≈ 316 µM); MIC (Staphylococcus aureus [3]): 8 µg/mL; MIC (Staphylococcus aureus [4]): 64 µg/mL (≈ 135 µM); MIC (Staphylococcus aureus [5]): 4 µg/mL (≈ 8.43 µM); PPB [6]: > 99.9%; MIC (Staphylococcus aureus [7]): 64 µg/mL (≈ 135 µM) |
| CC(=O)NS(=O)(=O)c1cccc(-n2c(/C=C/c3ccc(C#N)cc3)nc3ccccc3c2=O)c1 | 4 (≈ 8.5 µM) | selectivity ratio [2]: 50; IC50 (HeLa): 200 µg/mL (≈ 425 µM); MIC (Staphylococcus aureus [8]): 2 µg/mL (≈ 4.25 µM); PPB [6]: 99.2% |
| N#Cc1ccc(/C=C/c2nc3ccccc3c(=O)n2-c2ccc([N+](=O)[O-])cc2)cc1 | > 128 |  |
| O=C(O)c1cccc(-n2c(/C=C/c3ccsc3)nc3ccccc3c2=O)c1 | 32 (≈ 85.5 µM) |  |
| CC(C(=O)O)n1c(/C=C/c2ccc(C#N)cc2)nc2ccccc2c1=O (stereo not drawn) | 128 (≈ 371 µM) |  |
| CC(=O)NC[C@H]1CN(c2ccc(N3CCOCC3)c(F)c2)C(=O)O1 [LINEZOLID] | 1 (≈ 2.96 µM) |  |

| SMILES | MIC (Staphylococcus aureus [1]) [µg/mL] | also measured |
| --- | --- | --- |
| O=C(O)c1cccc(-n2c(/C=C/c3nccs3)nc3ccccc3c2=O)c1 | > 128 |  |
| N#Cc1ccc(/C=C/c2nc3ccccc3c(=O)n2-c2cc(C(=O)O)ccc2C(F)(F)F)cc1 | > 128 |  |
| C#Cc1ccc(/C=C/c2nc3ccccc3c(=O)n2-c2cccc(C(=O)O)c2)cc1 | 0.03 (≈ 0.0764 µM) | selectivity ratio [2]: > 256; IC50 (HeLa): > 128 µg/mL; MIC (Staphylococcus aureus [8]): 0.125 µg/mL (≈ 0.319 µM); MIC (Staphylococcus aureus [3]): 0.25 µg/mL; MIC (Staphylococcus aureus [4]): 0.125 µg/mL (≈ 0.319 µM); MIC (Staphylococcus aureus [5]): 0.03 µg/mL (≈ 0.0764 µM) |
| N#Cc1ccc(/C=C/c2nc3ccccc3c(=O)n2-c2cccc(C(=O)O)c2)cn1 | 64 (≈ 162 µM) |  |
| O=C(O)c1cccc(-n2c(/C=C/c3ccncc3)nc3ccccc3c2=O)c1 | 64 (≈ 173 µM) |  |
| Nc1cccc(-n2c(N3CCCCC3)nc3ccccc3c2=O)c1 | > 128 |  |
| N#Cc1ccc(/C=C/c2nc3ccccc3c(=O)n2-c2ccc(N)cc2)cc1 | > 128 |  |
| O=C(O)c1cccc(-n2c(/C=C/c3cc[n+]([O-])cc3)nc3ccccc3c2=O)c1 | > 128 |  |
| N#Cc1ccc(/C=C/c2nc3ccccc3c(=O)n2-c2cccc(N)c2)cc1 | 0.5 (≈ 1.37 µM) |  |
| O=c1c2ccccc2nc(N2CCCCC2)n1-c1cccc([N+](=O)[O-])c1 | > 128 |  |
| O=C(O)c1cccc(-n2c(SCc3ccccc3)nc3ccccc3c2=O)c1 | 0.25 (≈ 0.644 µM) | selectivity ratio [2]: > 128; IC50 (HeLa): > 64 µg/mL; MIC (Staphylococcus aureus [8]): 1 µg/mL (≈ 2.57 µM); MIC (Staphylococcus aureus [3]): 4 µg/mL; MIC (Staphylococcus aureus [5]): 1 µg/mL (≈ 2.57 µM); PPB [6]: > 99.9%; MIC (Staphylococcus aureus [7]): 0.5 µg/mL (≈ 1.29 µM) |
| N#Cc1ccc(/C=C/c2nc3ccccc3c(=O)n2-c2ccc(F)c(C(=O)O)c2F)cc1 | 64 (≈ 149 µM) |  |
| O=C(O)c1cccc(-n2c(/C=C/C3CC3)nc3ccccc3c2=O)c1 | > 128 |  |
| N#Cc1ccc(/C=C/c2nc3ccccc3c(=O)n2CCC(=O)O)cc1 | > 128 |  |
| N#Cc1ccc(/C=C/c2nc3ccccc3c(=O)n2-c2cccnc2)cc1 | > 128 |  |
| O=C(O)c1cccc(-n2c(/C=C/c3cc[nH]c(=O)c3)nc3ccccc3c2=O)c1 | > 128 |  |

Continued, in another order:

| MIC (Staphylococcus aureus [1]) [µg/mL] | SMILES | also measured |
| --- | --- | --- |
| > 128 | N#Cc1ccc(/C=C/c2nc3ccccc3c(=O)n2-c2cc(C(=O)O)ccn2)cc1 |  |
| > 128 | CNCCC(=O)Nc1cccc(-n2c(/C=C/c3ccc(C#N)cc3)nc3ccccc3c2=O)c1 |  |
| > 128 | COC(=O)c1cccc(-n2c(/C=C/c3ccc(C#N)cc3)nc3ccccc3c2=O)c1O |  |
| > 128 | N#Cc1ccc(/C=C/c2nc3ccccc3c(=O)n2-c2cc(C(=O)O)ccc2O)cc1 |  |
| 32 (≈ 81.3 µM) | N#Cc1ccc(/C=C/c2nc3ccccc3c(=O)n2-c2ccccc2C(=O)O)cc1 |  |
| 16 (≈ 39 µM) | COC(=O)c1cccc(-n2c(NCc3ccc(C#N)cc3)nc3ccccc3c2=O)c1 |  |
| > 128 | N#Cc1ccc(/C=C/c2nc3ccccc3c(=O)n2-c2cc(F)cc(C(=O)O)c2)cc1 |  |
| > 128 | N#Cc1ccc(/C=C/c2nc3ccccc3c(=O)n2-c2ccc3nc[nH]c3c2)cc1 |  |
| 16 (≈ 38.9 µM) | N#Cc1ccc(/C=C/c2nc3ccccc3c(=O)n2-c2ccc(F)c(C(=O)O)c2)cc1 |  |
| 64 (≈ 178 µM) | Nc1cccc(-n2c(NCc3ccc(F)cc3)nc3ccccc3c2=O)c1 |  |
| > 128 | N#Cc1ccc(CNc2nc3ccccc3c(=O)n2-c2cccc([N+](=O)[O-])c2)cc1 |  |
| > 128 | N#Cc1ccc(/C=C/c2nc3ccccc3c(=O)n2-c2ccc3[nH]c(=O)[nH]c3c2)cc1 |  |
| > 128 | N#Cc1ccc(/C=C/c2nc3ccccc3c(=O)n2-c2cccc(NC(=O)NCc3cnc[nH]3)c2)cc1 |  |
| > 128 | N#Cc1ccc(/C=C/c2nc3ccccc3c(=O)n2-c2cccc(C(=O)O)c2O)cc1 |  |
| > 128 | N#Cc1ccc(COc2nc3ccccc3c(=O)n2-c2cccc(C(=O)O)c2)cc1 |  |
| 8 (≈ 21.8 µM) | N#Cc1ccc(CNc2nc3ccccc3c(=O)n2-c2cccc(N)c2)cc1 |  |

| MIC (Staphylococcus aureus [1]) [µg/mL] | SMILES | also measured |
| --- | --- | --- |
| 0.015 (≈ 0.0339 µM) | CS(=O)(=O)Nc1cccc(-n2c(/C=C/c3ccc(C#N)cc3)nc3ccccc3c2=O)c1 |  |
| > 128 | COC(=O)c1cccc(-n2c(NCc3ccc(F)cc3)nc3ccccc3c2=O)c1 |  |
| > 128 | COC(=O)c1cccc(-n2c(/C=C/c3ccc(C#N)cc3)nc3ccccc3c2=O)n1 |  |
| 8 (≈ 20.2 µM) | N#Cc1ccc(CCc2nc3ccccc3c(=O)n2-c2cccc(C(=O)O)c2)cc1 |  |
| 32 (≈ 84.6 µM) | N#Cc1ccc(/C=C/c2nc3ccccc3c(=O)n2-c2cccc(CN)c2)cc1 |  |
| > 128 | O=c1c2ccccc2nc(NCc2ccc(F)cc2)n1-c1cccc([N+](=O)[O-])c1 |  |
| 8 (≈ 19.4 µM) | N#Cc1ccc(/C=C/c2nc3ccccc3c(=O)n2-c2cccc(C(=O)O)c2F)cc1 |  |
| 16 (≈ 41 µM) | N#Cc1ccc(/C=C/c2nc3ccccc3c(=O)n2-c2cccc(N=[N+]=[N-])c2)cc1 |  |
| 32 (≈ 65.1 µM) | N#Cc1ccc(/C=C/c2nc3ccccc3c(=O)n2-c2cccc(NC(=O)CN3CCOCC3)c2)cc1 |  |
| > 128 | COc1ccc(C(=O)O)cc1-n1c(/C=C/c2ccc(C#N)cc2)nc2ccccc2c1=O |  |
| > 128 | N#Cc1ccc(CNc2nc3ccccc3c(=O)n2-c2cccc(C(=O)O)c2)cc1 |  |
| > 128 | N#Cc1ccc(/C=C/c2nc3ccccc3c(=O)n2-c2ccc3[nH]c(=S)[nH]c3c2)cc1 |  |
| > 128 | Nc1cccc(-n2c(N3CCN(c4ccc(Cl)cc4)CC3)nc3ccccc3c2=O)c1 |  |
| 16 (≈ 31.9 µM) | N#Cc1ccc(/C=C/c2nc3ccccc3c(=O)n2-c2cccc(NC(=O)NCCc3cnc[nH]3)c2)cc1 |  |
| > 128 | N#Cc1ccc(/C=C/c2nc3ccccc3c(=O)n2-c2cccc(C(=O)O)n2)cc1 |  |
